Sampled rows, rich in hits. Any-hit rate of the full collection: about 2.3%.
GalR3 antagonist: antagonists of human GalR3 | hit rate 0.44% among 360,000 | O60755 | HEK293 GalR3-CNG cAMP membrane potential fluorescence; galR3 body fused to GalR1 C-terminus | inhibition, % at 3 µM;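 active = inhibition above the screen-wide average plus 3 SD, cut at about 13% in these data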;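 also: forskolin and galanin both at EC90 stimulate the cells; cAMP rise reported by CNG channel membrane potential dye signal; 0% = forskolin plus galanin with DMSO and 100% = forskolin alone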
NR2E3 ag-1: activates human NR2E3 receptor; Q9Y5X4; CHO-S Gal4-NCOR/VP16-NR2E3 two-hybrid, luciferase; inhibition of corepressor binding, % at 3.98 µM; hit rate 0.35% among 360,000;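 active = inhibition above the mean of all tested compounds plus 3 SD, cut at about 70% in these data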;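 also: 0% = DMSO with NR2E3 transfected cells and 100% = cells lacking NR2E3 construct; higher means lower luciferase signal from less NR2E3 corepressor binding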
NR2F2 inh: blocks human COUP-TFII nuclear receptor; P24468; HEK293T NGFI-A luciferase reporter, luminescence; inhibition, % at 8.6 µM; hit rate 0.7% among 370,000; AID 686940;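 active = inhibition above a per-plate cutoff, mean inhibition of test wells between control levels plus 3 SD, cut at about 38% in these data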;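 also: cells cotransfected with COUP-TFII expression vector driving the NGFI-A reporter; 0% = median of COUP-TF2 test wells and 100% = reporter-only cells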
CHT inh: human CHT choline transport inhibition; Q9GZV3; hit rate 0.86% among 310,000; B-score at 10 µM; CHT-expressing cells, membrane potential dye, choline response; hits give low values; AID 488975;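 active = B-score over 3 SD under the library average, and starting fluorescence ratio not unusually high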;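 also: choline stimulus applied at its EC90 after an EC20 pre-addition; B-score computed on integrated fluorescence ratio after choline addition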
Target sequence (Q9GZV3 whole entry, looked up): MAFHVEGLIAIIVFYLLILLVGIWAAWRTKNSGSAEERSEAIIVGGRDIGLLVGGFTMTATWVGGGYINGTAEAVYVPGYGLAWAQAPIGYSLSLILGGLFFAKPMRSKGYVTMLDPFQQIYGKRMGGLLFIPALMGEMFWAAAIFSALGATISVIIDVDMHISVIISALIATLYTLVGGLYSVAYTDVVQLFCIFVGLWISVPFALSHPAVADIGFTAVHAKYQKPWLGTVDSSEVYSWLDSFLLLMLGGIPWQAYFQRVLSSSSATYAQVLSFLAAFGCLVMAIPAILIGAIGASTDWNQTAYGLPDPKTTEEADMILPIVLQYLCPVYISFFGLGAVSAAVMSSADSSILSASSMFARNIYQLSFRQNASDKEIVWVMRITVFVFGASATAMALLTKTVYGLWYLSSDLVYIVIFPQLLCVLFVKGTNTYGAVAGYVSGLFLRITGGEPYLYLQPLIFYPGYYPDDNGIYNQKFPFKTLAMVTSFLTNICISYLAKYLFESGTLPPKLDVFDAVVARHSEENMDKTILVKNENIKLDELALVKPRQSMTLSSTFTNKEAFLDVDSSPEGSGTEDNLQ
CHT PAM: allosterically activates the human high affinity choline transporter; Q9GZV3; CHT-expressing cells, membrane potential dye, choline EC20; hits give high values; LV-AA mutant CHT in HEK293 cells; B-score at 10 µM; hit rate 0.49% among 310,000;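 active = initial fluorescence not abnormally high and integrated response B-score, plate-corrected, over 3 SD above library mean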
NR2E3 ag-2: agonists of human nuclear receptor NR2E3; Q9Y5X4; GST-NR2E3/biotin-RetCOR TR-FRET, 1536-well; inhibition of corepressor binding, % at 4.78 µM; hit rate 0.12% among 320,000; AID 2300;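 active = percent inhibition above the cutoff of mean plus 3 SD of all tested compounds, set per screening campaign, cut at about 20% in these data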;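 also: 0% = DMSO wells and 100% = biotin wells as full block of FRET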
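system = GST-tagged NR2E3 plus biotinylated RetCOR corepressor | input = 1.35 nM GST-NR2E3 | also added = 7 nM biotin-RetCOR | schedule = 5 h incubation at 4 °C | measured by = TR-FRET with europium anti-GST and streptavidin-D2, 340 nm excitation | read-out = percent loss of FRET ratio relative to control wells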
GalR3 conf: confirmation of human galanin receptor 3 antagonists | hit rate 59% among 1,600 | HEK293 GalR3 CNG cAMP biosensor, membrane potential fluorescence; galR3 fused to GalR1 carboxy tail; challenged with forskolin and galanin at EC90 | inhibition, % at 3 µM | AID 652245 | shares compounds with GalR3 antagonist;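 active = inhibition above the primary screen's cutoff, the mean inhibition of all screened compounds plus 3 SD, cut at about 13% in these data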;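 also: 0% = forskolin plus galanin and 100% = forskolin alone with DMSO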
HEK-CNG parental: parental cell agonism counter-screen for GalR3 antagonists; HEK293-CNG parental cells, cAMP membrane potential fluorescence; normalised: DMSO wells 0%, forskolin wells 100%; shares compounds with GalR3 antagonist; hit rate 10% among 1,600; activation, % at 3 µM; AID 652268; in the data active = activation above about 1.3%
The depositor's hits bear a star.

How did O=C(OC12CCCN(C1)/C(=C/c1ccc(Cl)cc1)C2)c1ccc(Cl)cc1 (stereo not given) do in these assays?
NR2F2 inh: -4

How did Cc1ccc(CN2CCN(/N=C/c3ccc(C(F)(F)F)cc3)CC2)cc1 do in these assays?
GalR3 antagonist: 16*; NR2E3 ag-1: 14; NR2F2 inh: 9; CHT inh: inactive; CHT PAM: inactive; NR2E3 ag-2: -1; GalR3 conf: 3; HEK-CNG parental: 0

Results for CCOc1ccc(-c2[nH]nc3c2C(c2cccnc2)C(C#N)=C(N)O3)cc1 (stereo not given) ?
GalR3 antagonist: 16*; NR2E3 ag-1: -17; NR2F2 inh: -1; CHT inh: inactive; CHT PAM: inactive; NR2E3 ag-2: 2; GalR3 conf: -1; HEK-CNG parental: 0

How did N=C1/C(=C\c2ccc(-c3cc(Cl)cc(Cl)c3)o2)C(=O)N=C2SC=C(c3ccccc3)N12 do in these assays?
GalR3 antagonist: 13*; NR2E3 ag-1: -9; NR2F2 inh: -37; CHT inh: inactive; CHT PAM: inactive; NR2E3 ag-2: 3; GalR3 conf: 5; HEK-CNG parental: 0

What do the screens show for `COC(=O)c1cccc(N2C(=O)C[C@](Sc3ccc(OC)cc3)(C(=O)N3CCOCC3)[C@H]2c2ccc(OC)cc2)c1`?
NR2F2 inh: 9

Results for CCc1nc2sc(C#N)c(N)c2c2c1CCCC2 ?
GalR3 antagonist: 42*; NR2E3 ag-1: -15; NR2F2 inh: -26; CHT inh: inactive; CHT PAM: inactive; NR2E3 ag-2: 1; GalR3 conf: 57*; HEK-CNG parental: -1

Results for O=C(CSc1nc2ccccc2s1)Nc1ccc(N2CCOCC2)c(Cl)c1 ?
GalR3 antagonist: 0; NR2E3 ag-1: -12; NR2F2 inh: 8; CHT inh: inactive; CHT PAM: inactive; NR2E3 ag-2: -1

What do the screens show for `O=C(NCc1ccc(F)c(F)c1)C1C2C=CC3(CN(Cc4ccccc4)C(=O)C13)O2` (stereo not given)?
NR2F2 inh: -10

How did O=C(c1cc(F)ccc1F)N1CCC(Oc2cccnc2)CC1 do in these assays?
NR2F2 inh: 2

Results for CC(=O)c1ccc(S(=O)(=O)N2CCN(C(C)=O)CC2)cc1 ?
GalR3 antagonist: 16*; NR2E3 ag-1: 22; NR2F2 inh: 13; CHT inh: inactive; CHT PAM: inactive; NR2E3 ag-2: 1; GalR3 conf: 1; HEK-CNG parental: 0

Results for CC(C)Oc1ccc(F)cc1-c1cc(C(=O)NCc2cccs2)[nH]n1 ?
GalR3 antagonist: 23*; NR2E3 ag-1: -18; NR2F2 inh: -61; GalR3 conf: 0; HEK-CNG parental: 1

What do the screens show for `CC(C)C(=O)NC(c1ccccc1)c1cc([N+](=O)[O-])c2cccnc2c1O` (stereo not given)?
GalR3 antagonist: -5; NR2E3 ag-1: 20; NR2F2 inh: -6; CHT inh: inactive; CHT PAM: inactive; NR2E3 ag-2: 2

How did O=C(NNC1=C(C(=O)C(F)(F)F)CCC1)c1ccccc1Cl do in these assays?
GalR3 antagonist: -4; NR2E3 ag-1: -52; NR2F2 inh: -5; CHT inh: inactive; CHT PAM: inactive; NR2E3 ag-2: 4

How did CCOc1ccccc1NC(=O)c1cnc2n(c1=O)CCS2 do in these assays?
GalR3 antagonist: -3; NR2E3 ag-1: -8; NR2F2 inh: -2; CHT inh: inactive; CHT PAM: inactive; NR2E3 ag-2: 0

How did C#CCN(C)S(=O)(=O)c1ccc(N2CCCC2)cc1Br do in these assays?
NR2F2 inh: -8

Results for COc1ccc2c(c1)OC(=O)CC2c1cc(OC)c(OC)c(OC)c1 (stereo not given) ?
GalR3 antagonist: 13*; NR2E3 ag-1: -26; NR2F2 inh: 0; GalR3 conf: 4; HEK-CNG parental: 0

What do the screens show for `COC(=O)C[C@H]1CC[C@@H]2[C@@H](COc3ccc(NS(=O)(=O)c4ccccc4Cl)cc3C(=O)N2C)O1`?
NR2F2 inh: -6

What do the screens show for `O=C1C(CN2CCCC2)CCCC1CN1CCCC1` (stereo not given)?
GalR3 antagonist: 15*; NR2E3 ag-1: 1; NR2F2 inh: -70; GalR3 conf: -1; HEK-CNG parental: 1

Results for Cc1cc(N2CCC[C@@H]2C)nc2ccccc12 ?
NR2F2 inh: -10

Results for COC[C@H]1CCCN1c1cccc2c1S(=O)(=O)N(C1CC1)CCCO2 ?
NR2F2 inh: 5

Results for c1cncc(-c2nnc3sc(C4CCCCC4)nn23)c1 ?
NR2E3 ag-1: -12; NR2F2 inh: -14; CHT inh: inactive; CHT PAM: inactive; NR2E3 ag-2: 0; GalR3 conf: 4; HEK-CNG parental: 0

How did C=CCN(C(=O)[C@@H](C1CC1)[C@@H](O)c1ccc2ccccc2c1)c1ccccc1 do in these assays?
NR2F2 inh: 0

What do the screens show for `COc1ccc(/C=N/NC(=O)c2c(C)n(C)c3ccc(OC)cc23)c(OC)c1`?
GalR3 antagonist: 14*; NR2E3 ag-1: 7; NR2F2 inh: 23; CHT inh: inactive; CHT PAM: inactive; NR2E3 ag-2: -2; GalR3 conf: 1; HEK-CNG parental: 0

How did CCC1=NN2C(=N)/C(=C/c3ccc(OS(=O)(=O)c4ccc(C)cc4)c(OC)c3)C(=O)N=C2S1 do in these assays?
GalR3 antagonist: -6; NR2E3 ag-1: -36; NR2F2 inh: 3; CHT inh: inactive; CHT PAM: inactive; NR2E3 ag-2: 10
